Measured values from ChEMBL document CHEMBL4689842, “EUbOPEN Chemogenomics Library wave 1” (2021).

System: HEK-293T
Assay: Multiplex assay against HEK293T;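 on Population Tubulin-Different-Phenotype (%): share of the cells with healthy nuclei that show this phenotype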
Format: toxicity, cell-based
Conditions: human
How it was run: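 With compound added, live cells were imaged on a CQ1 microscope at 37°C and 5% CO2; staining with Hoechst33342, BioTracker Green Microtubule Cytoskeleton Dye, MitoTracker Red and Annexin V Alexa Fluor 680 had been done at seeding. The CellPathfinder machine-learning gating scheme split cells into Hoechst high-intensity objects or normal cells, normal cells into healthy, pyknosed or fragmented nuclei, and pyknosed cells into mitotic or apoptotic. The tubulin, mitochondrial-mass and membrane-permeability phenotypes are per cents of healthy-nucleus cells.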

[1] = 12 h, 1 µM, compound concentration 1 uM, replicate 1
[2] = 12 h, 1 µM, compound concentration 1 uM, replicate 2
[3] = 12 h, 10 µM, compound concentration 10 uM, replicate 1
[4] = 12 h, 10 µM, compound concentration 10 uM, replicate 2
[5] = 24 h, 1 µM, compound concentration 1 uM, replicate 1
[6] = 24 h, 1 µM, compound concentration 1 uM, replicate 2
[7] = 24 h, 10 µM, compound concentration 10 uM, replicate 1
[8] = 24 h, 10 µM, compound concentration 10 uM, replicate 2
[9] = 48 h, 1 µM, compound concentration 1 uM, replicate 1
[10] = 48 h, 1 µM, compound concentration 1 uM, replicate 2
[11] = 48 h, 10 µM, compound concentration 10 uM, replicate 1
[12] = 48 h, 10 µM, compound concentration 10 uM, replicate 2

## CNc1cc(Oc2cc(C(=O)Nc3cc(N4CCN(C)CC4)cc(C(F)(F)F)c3)ccc2C)ncn1
[1]
  Population Apoptotic (%): 79%
  Population Fragmented Nuclei (%): 14%
  Population Healthy Nuclei (%): 13%
  Population Hoechst High Intensity Objects (%): 20%
  Population Membrane Permeable-Phenotype (%): 0%
  Population Mitochondria Different-Phenotype (%): 96%
  Population Mitotic Cells (%): 20%
  Population Normal (%): 79%
  Population Pyknosed Nuclei (%): 72%
  Population Tubulin-Different-Phenotype (%): 89%
  Total Cell Count: 263
[2]
  Population Apoptotic (%): 41%
  Population Fragmented Nuclei (%): 8%
  Population Healthy Nuclei (%): 21%
  Population Hoechst High Intensity Objects (%): 6%
  Population Membrane Permeable-Phenotype (%): 2%
  Population Mitochondria Different-Phenotype (%): 69%
  Population Mitotic Cells (%): 58%
  Population Normal (%): 93%
  Population Pyknosed Nuclei (%): 70%
  Population Tubulin-Different-Phenotype (%): 76%
  Total Cell Count: 213
[3]
  Population Apoptotic (%): 86%
  Population Fragmented Nuclei (%): 17%
  Population Healthy Nuclei (%): 3%
  Population Hoechst High Intensity Objects (%): 21%
  Population Membrane Permeable-Phenotype (%): 0%
  Population Mitochondria Different-Phenotype (%): 100%
  Population Mitotic Cells (%): 13%
  Population Normal (%): 78%
  Population Pyknosed Nuclei (%): 80%
  Population Tubulin-Different-Phenotype (%): 83%
  Total Cell Count: 256
[4]
  Population Apoptotic (%): 98%
  Population Fragmented Nuclei (%): 5%
  Population Healthy Nuclei (%): 4%
  Population Hoechst High Intensity Objects (%): 14%
  Population Mitotic Cells (%): 1%
  Population Normal (%): 85%
  Population Pyknosed Nuclei (%): 89%
  Population Tubulin-Different-Phenotype (%): 60%
  Total Cell Count: 127
[5]
  Population Apoptotic (%): 73%
  Population Fragmented Nuclei (%): 18%
  Population Healthy Nuclei (%): 12%
  Population Hoechst High Intensity Objects (%): 21%
  Population Membrane Permeable-Phenotype (%): 0%
  Population Mitochondria Different-Phenotype (%): 96%
  Population Mitotic Cells (%): 26%
  Population Normal (%): 78%
  Population Pyknosed Nuclei (%): 69%
  Population Tubulin-Different-Phenotype (%): 81%
  Total Cell Count: 269
[6]
  Population Apoptotic (%): 41%
  Population Fragmented Nuclei (%): 12%
  Population Healthy Nuclei (%): 36%
  Population Hoechst High Intensity Objects (%): 5%
  Population Membrane Permeable-Phenotype (%): 1%
  Population Mitochondria Different-Phenotype (%): 63%
  Population Mitotic Cells (%): 58%
  Population Normal (%): 94%
  Population Pyknosed Nuclei (%): 51%
  Population Tubulin-Different-Phenotype (%): 70%
  Total Cell Count: 284
[7]
  Population Apoptotic (%): 88%
  Population Fragmented Nuclei (%): 15%
  Population Healthy Nuclei (%): 0%
  Population Hoechst High Intensity Objects (%): 26%
  Population Membrane Permeable-Phenotype (%): 0%
  Population Mitochondria Different-Phenotype (%): 100%
  Population Mitotic Cells (%): 11%
  Population Normal (%): 73%
  Population Pyknosed Nuclei (%): 84%
  Population Tubulin-Different-Phenotype (%): 100%
  Total Cell Count: 264
[8]
  Population Apoptotic (%): 97%
  Population Fragmented Nuclei (%): 6%
  Population Healthy Nuclei (%): 3%
  Population Hoechst High Intensity Objects (%): 18%
  Population Mitotic Cells (%): 2%
  Population Normal (%): 81%
  Population Pyknosed Nuclei (%): 89%
  Population Tubulin-Different-Phenotype (%): 75%
  Total Cell Count: 126
[9]
  Population Apoptotic (%): 68%
  Population Fragmented Nuclei (%): 24%
  Population Healthy Nuclei (%): 21%
  Population Hoechst High Intensity Objects (%): 18%
  Population Membrane Permeable-Phenotype (%): 1%
  Population Mitochondria Different-Phenotype (%): 76%
  Population Mitotic Cells (%): 31%
  Population Normal (%): 81%
  Population Pyknosed Nuclei (%): 54%
  Population Tubulin-Different-Phenotype (%): 74%
  Total Cell Count: 297
[10]
  Population Apoptotic (%): 40%
  Population Fragmented Nuclei (%): 14%
  Population Healthy Nuclei (%): 65%
  Population Hoechst High Intensity Objects (%): 4%
  Population Membrane Permeable-Phenotype (%): 6%
  Population Mitochondria Different-Phenotype (%): 25%
  Population Mitotic Cells (%): 59%
  Population Normal (%): 95%
  Population Pyknosed Nuclei (%): 19%
  Population Tubulin-Different-Phenotype (%): 51%
  Total Cell Count: 421
[11]
  Population Apoptotic (%): 91%
  Population Fragmented Nuclei (%): 32%
  Population Healthy Nuclei (%): 1%
  Population Hoechst High Intensity Objects (%): 29%
  Population Membrane Permeable-Phenotype (%): 0%
  Population Mitochondria Different-Phenotype (%): 100%
  Population Mitotic Cells (%): 8%
  Population Normal (%): 70%
  Population Pyknosed Nuclei (%): 66%
  Population Tubulin-Different-Phenotype (%): 33%
  Total Cell Count: 273
[12]
  Population Apoptotic (%): 98%
  Population Fragmented Nuclei (%): 7%
  Population Healthy Nuclei (%): 5%
  Population Hoechst High Intensity Objects (%): 26%
  Population Membrane Permeable-Phenotype (%): 20%
  Population Mitotic Cells (%): 1%
  Population Normal (%): 73%
  Population Pyknosed Nuclei (%): 87%
  Population Tubulin-Different-Phenotype (%): 80%
  Total Cell Count: 131
